From PubChem
NPY-Y1 PAM-ag – human NPY-Y1 potentiation or agonism, primary screen | 220,000 tested, 0.37% active | P25929 | NPY-Y1 expressing cells, potentiator/agonist activation | AID 1304 | activation, % at 3.6 µM; in the data active = activation above about 33%, passing the limit was not always enough;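 also: cells stimulated with NPY at EC10 then isoproterenol at EC100; 0% = low agonist plus stimulus and 100% = saturating agonist plus stimulus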
Target sequence (P25929 whole entry, looked up): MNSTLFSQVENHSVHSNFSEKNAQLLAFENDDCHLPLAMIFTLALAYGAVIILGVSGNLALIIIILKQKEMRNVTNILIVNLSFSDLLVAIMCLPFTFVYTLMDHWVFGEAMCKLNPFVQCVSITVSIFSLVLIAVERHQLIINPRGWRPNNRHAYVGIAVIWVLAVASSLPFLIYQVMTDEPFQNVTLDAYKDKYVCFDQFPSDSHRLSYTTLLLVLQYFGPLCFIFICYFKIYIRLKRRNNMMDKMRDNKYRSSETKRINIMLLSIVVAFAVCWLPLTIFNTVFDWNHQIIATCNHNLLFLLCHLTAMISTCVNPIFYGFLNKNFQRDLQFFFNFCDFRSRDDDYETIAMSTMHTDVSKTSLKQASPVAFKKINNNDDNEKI
Ins promoter up – MIN6 insulin promoter up-regulation | z-score at 5 µM | MIN6 insulin promoter-GFP reporter, high-content imaging; stronger effect = higher value | 190,000 tested, 0.3% active;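 active = z-score above 3 at 5 µM with at least 500 cells counted in the well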
INS promoter inh – TRM-6 insulin promoter activity inhibition | inhibition, % at 2 µM | 130,000 tested, 0.9% active | TRM-6 cells, insulin promoter-eGFP reporter, imaging; reporter expression induced with tamoxifen | AID 1273;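 active = inhibition above the mean plus 3 SD, with well images judged a real hit on visual review, cut at about 60% in these data, passing the limit was not always enough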
NPY2 pot ag – potentiates or activates human NPY-Y2 receptor. activation, % at 3.6 µM. cells expressing NPY-Y2, potentiator/agonist read-out. AID 1359. 220,000 tested, 0.45% active. P49146; in the data active = activation above about 27%;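 also: cells stimulated with NPY near EC25 plus isoproterenol at EC100; 0% = vehicle plus submaximal agonist and 100% = vehicle plus saturating agonist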
NPY Y1 blocker – blocks the human neuropeptide Y Y1 receptor; P25929; HEK293-CNG Y1 cells, membrane potential fluorescence; NPY at EC95, then isoproterenol; inhibition, % at 3.6 µM; 200,000 tested, 1% active; AID 1040;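 active = inhibition above the campaign mean inhibition of all tested compounds plus 3 SD, cut at about 20% in these data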;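 also: 0% = DMSO wells given NPY plus isoproterenol and 100% = isoproterenol alone without NPY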
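Material: HEK293 Y1/CNG channel cell line | Also added: NPY (25 nM), isoproterenol (1 µM), Ro 20-1724 (25 µM) | Compound: One concentration, 3.6 µM, in 0.4% DMSO | Schedule: 3 h dye uptake, 1 h room-temperature compound, 45 min post-isoproterenol | Signal: Membrane-potential fluorescent dye readout | Read-out: % inhibition of NPY effect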
NPY-Y2 antag – antagonists of human neuropeptide Y receptor Y2; P49146; NPY-Y2 expressing cells, antagonist mode; inhibition, % at 2.7 µM; 140,000 tested, 0.99% active; AID 793; in the data active = inhibition above about 17%;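 also: 0% = vehicle with agonist challenge and 100% = reference antagonist with challenge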
An asterisk follows results filed as active; ? = inconclusive; nt = not tested or not shown. A selection: hits, their analogues and other compounds. The true share with any hit is near 2.5%.

SMILES	NPY-Y1 PAM-ag	Ins promoter up	INS promoter inh	NPY2 pot ag	NPY Y1 blocker	NPY-Y2 antag
CN(C)c1nccc(N(Cc2ccccc2)Cc2ccccc2)c1C#N	-93	0.88	19	-37	66*	22*
COCc1c(C(=O)OC/C(O)=C(\C#N)c2nc3ccccc3[nH]2)oc2ccccc12	-10	nt	-15	-23	20*	nt
C/C(N)=C(/C#N)C(=O)COC(=O)CNS(=O)(=O)c1ccc(F)c(F)c1F	-11	-0.33	nt	-5	-4	nt
C#CCn1c(S(=O)(=O)Cc2ccc(F)cc2)nc(-c2ccccc2)c1-c1ccccc1	0	-1.4	-34	-14	21*	4
CCn1nc(C)cc1C(=O)N1CCCC(CCC(=O)NCc2ccccc2F)C1 (configuration not stated)	-15	-0.17	nt	4	-2	nt
N#Cc1ccc(CSc2nnc(NC(=O)c3ccc4ncsc4c3)s2)cc1	9	4.4*	nt	10	4	nt
O=C(CCn1c(=O)oc2ccccc21)N1CCCCCC1	-4	0.16	45	3	-4	2
C=CCc1ccccc1OCC(O)CN1CCN(CCN2C(=O)c3cccc4cccc(c34)C2=O)CC1 (configuration not stated)	54*	-5.8	-52	45*	-6	3
CC(C)COP(=O)(OCC(C)C)C(Nc1ccccc1)c1ccc(F)cc1 (configuration not stated)	-12	0.6	-52	1	31*	23*
c1ccc(-c2ccccc2OCCOCCN2CCc3ccccc3C2)cc1	-11	-3.3	-20	-11	16	nt
COC(=O)c1ccccc1NC(=O)CN1CCN(C23CC4CC(CC(C4)C2)C3)CC1	-127	-1.3	nt	-39	96*	64*
COc1ccc(NC(=O)N2CCN(c3ccc([N+](=O)[O-])cc3)CC2)cc1OC	19	-0.62	nt	11	-5	nt
COc1cccc(Nc2c3c(nc4c(-c5ccccc5)c(C)nn24)CCC3)c1	-16	-0.14	94*	7	3	3
O=C(Nc1ccc(CN2CCCCC2)cc1)c1cccc(Br)c1	43*	0.24	nt	56*	2	5
Cc1ccccc1NC(=O)C(c1ccccc1)C1CCCC1 (configuration not stated)	-19	nt	nt	-8	26*	23*
CC(C)C(=O)c1cc2c(cc1NC(=O)c1ccccc1)OCCO2	-45	nt	89*	-10	6	0
CCOC(=O)CSc1ccc(C(=O)Nc2ccc(Cl)cc2)cn1	-11	-0.61	nt	-1	0	nt
CC(C)C(NC(=O)c1ccc(F)cc1)C(=O)Nc1cccnc1 (configuration not stated)	7	0.52	-55	-3	5	nt
OCCCNc1nc(-c2ccccc2)nc2c1oc1ccccc12	7	0.31	nt	16	nt	nt
N#Cc1c(NC(=O)CSc2ccccn2)oc(-c2ccccc2)c1-c1ccccc1	-36	-0.82	27	-12	38*	21*
N#Cc1cccc(Cn2nnc(-c3ccccc3)n2)c1	3	-0.63	-7	13	6	-3
Cc1cc(O)c(C(C)C)cc1C1(c2cc(C(C)C)c(O)cc2C)OC(=O)c2ccccc21	76*	-0.88	nt	70*	nt	nt
C/C(=N\N=C(/N)SC1CC(=O)N(c2ccccc2)C1=O)c1cccs1 (configuration not stated)	9	0.94	nt	14	2	1
CC(Oc1ccccc1Cl)C(=O)/C=C/N(C)C (configuration not stated)	11	0.37	-70	0	3	4
O=C(Nc1ccc(CN2CCCCC2)cc1)c1cc(Br)ccc1Cl	-14	-0.83	nt	-9	8	nt
SMILES	NPY-Y1 PAM-ag	Ins promoter up	INS promoter inh	NPY2 pot ag	NPY Y1 blocker	NPY-Y2 antag
N#Cc1c(N)nc2c3c(sc(=N)c2c1N)NC(=O)CC3c1ccccc1 (configuration not stated)	-30	0.11	-17	-19	23*	19*
O=C1OC(c2ccccc2)/C(=C(/O)c2ccccc2)C1=O (configuration not stated)	103*	nt	-4	62*	0	5
CC1=NNC(=O)C1CCC(=O)N/N=C\c1ccccc1[N+](=O)[O-] (configuration not stated)	13	-0.6	nt	-1	5	-2
COc1ccc(C2C(C(=O)Nc3cc(OC)c(OC)c(OC)c3)c3ccccc3C(=O)N2C)cc1 (configuration not stated)	37*	0.49	-180	31*	-1	nt
CC(C)(C)NC(=O)/C=C/c1cccc(C(F)(F)F)c1	23	0.78	60*	-3	7	2
COc1ccc(NC2c3ccccc3C(=O)N2c2cccnc2)cc1 (configuration not stated)	15	0.21	nt	-7	nt	nt
Cc1ccc(/C=C/C(=O)NCCCc2ccccc2)cc1	-51	0.53	nt	-34	37*	34*
C/C(=N\N=C(/N)SC1CC(=O)N(c2ccc(Br)cc2)C1=O)c1cccs1 (configuration not stated)	45*	0.98	nt	44*	-8	-4
Cc1cc(C)n(-c2nnc(NC34CC5CC(CC(C5)C3)C4)nn2)n1	28	-0.58	33	28	-8	-4
O=S(=O)(c1ccc(F)cc1F)N1CCCN(c2ccc(C(F)(F)F)cn2)CC1	15	-0.52	nt	-8	nt	nt
Cc1nc(NC(C)c2ccccc2)c2c3c(sc2n1)CCC3 (configuration not stated)	-66	-0.1	3	-20	38*	17*
CCC(=O)n1nc(-c2ccc(Cl)cc2)nc1SC	16	nt	66	9	0	1
S=C(Nc1ccccc1)N1CCOCCOCCN(C(=S)Nc2ccccc2)CCOCCOCC1	-24	-0.29	nt	-10	nt	nt
OCCCCNCc1cc(Br)ccc1OCc1ccccc1F	-22	0.61	nt	-33	11	nt
O=C1C=C(Nc2ccc(O)cc2)CC(c2ccco2)C1 (configuration not stated)	-16	6.8*	-133	-11	1	5
CCOC(=O)CC1C(=O)NCCN1S(=O)(=O)c1ccc(Cl)cc1Cl (configuration not stated)	15	3.3*	30	15	-1	-1
c1coc(Cn2nnnc2CN2CCN(C3CCCC3)CC2)c1	-19	0.59	-39	-4	8	0
CCc1ccc(NC(=O)CC2C(=O)N(c3ccc(C)cc3)C(=O)N2C2CC2)cc1 (configuration not stated)	2	-0.51	nt	8	1	nt
O=S(=O)(NCc1ccccc1)NCc1cccc(C(F)(F)F)c1	12	-0.17	nt	5	0	nt
COc1ccccc1OCC(O)Cn1c(=N)n(Cc2ccccc2)c2ccccc21 (configuration not stated)	-55	?	-278	-26	27*	39*
C#CCSc1nc2ccccc2n1C(=O)c1ccc(S(=O)(=O)N2CCCCC2)cc1	9	-0.14	76*	11	3	0
CCc1nc(N2CCN(Cc3ccc4c(c3)OCO4)CC2)c2oc3ccccc3c2n1	-103	-0.38	29	-45	26*	21*
O=C1NC(=O)/C(=C/c2ccccc2OCc2ccccc2)S1	11	0.67	nt	10	4	nt
